Reference: ChEMBL document CHEMBL3352764, “Rational design of novel CYP2A6 inhibitors” (Bioorg Med Chem, 2014)

Key:
Cytochrome P450 2A6 [1] = biological target: T1, Cytochrome P450 2A6 (Homo sapiens, UniProt P11509); experiment: Inhibition of human CYP2A6 in baculovirus-infected insect cell system using […] as substrate preincubated for 10 mins by fluorescence assay
T1 sequence (P11509 whole entry): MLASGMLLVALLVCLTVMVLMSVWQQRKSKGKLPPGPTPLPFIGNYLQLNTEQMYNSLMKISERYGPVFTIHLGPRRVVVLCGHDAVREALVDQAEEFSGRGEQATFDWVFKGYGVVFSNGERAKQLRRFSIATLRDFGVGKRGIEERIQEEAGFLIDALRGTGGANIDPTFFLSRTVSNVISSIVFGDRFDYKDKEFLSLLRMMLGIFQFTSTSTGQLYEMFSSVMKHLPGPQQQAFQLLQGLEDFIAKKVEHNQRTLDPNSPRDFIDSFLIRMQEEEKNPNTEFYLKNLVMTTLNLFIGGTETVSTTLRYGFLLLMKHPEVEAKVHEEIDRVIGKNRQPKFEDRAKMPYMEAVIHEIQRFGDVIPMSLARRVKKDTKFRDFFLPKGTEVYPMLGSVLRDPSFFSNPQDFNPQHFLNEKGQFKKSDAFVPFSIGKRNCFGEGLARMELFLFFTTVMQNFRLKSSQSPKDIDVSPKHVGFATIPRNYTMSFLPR
Procedure, shortened: (§1)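 Coumarin 7-hydroxylation by baculovirus/insect-cell human CYP2A6. Reaction started with NADPH (final 0.33 mM) and preincubated 10 min at 37 °C. Stopped with 10% TCA, then 1.6 M glycine-NaOH added; 7-hydroxycoumarin fluorescence read at ex 355/em 450 nm. Blanks subtracted; activity as % of control; IC50 by nonlinear fitting.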

Cytochrome P450 2A6 [2] = biological target: T1, Cytochrome P450 2A6; experiment: Inhibition of human CYP2A6 in baculovirus-infected insect cell system using […] as substrate incubated for 30 mins prior to substrate addition measured after 10 mins by fluorescence assay; conditions: for inhibition (INH): human, 10 min
Cytochrome P450 2A6 [3] = biological target: T1, Cytochrome P450 2A6; experiment: Mixed-type inhibition of human CYP2A6 in baculovirus-infected insect cell system assessed as nicotine metabolism after 15 mins
Procedure, shortened: (§2)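 Nicotine oxidation by expressed CYP2A6 (with P450 reductase and cytochrome b5): 10 pmol CYP and 10 pmol b5/ml, 1 mM NADPH, 50 µl cytosol, 50 mM Tris–HCl pH 7.4, 37 °C, 15 min. Stopped with 4% v/v Na2CO3; 5-methylcotinine internal standard; nicotine and metabolites quantified by HPLC. Drug concentrations expressed as free base.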

Cytochrome P450 2A6 [4] = biological target: T1, Cytochrome P450 2A6; experiment: Competitive inhibition of human CYP2A6 in baculovirus-infected insect cell system assessed as nicotine metabolism after 15 mins; procedure, shortened: as §2
Cytochrome P450 2A6 [5] = biological target: T1, Cytochrome P450 2A6; experiment: Inhibition of human CYP2A6 in baculovirus-infected insect cell system using […] as substrate in presence of mouse liver cytosolic fraction by fluorescence assay
CYP2A6 = biological target: T2, CYP2A6 (Homo sapiens, UniProt P11509); experiment: (§3) Irreversible inhibition of human CYP2A6 in baculovirus-infected insect cell system using […] as substrate incubated for 10 mins by fluorescence assay; conditions: human, probe coumarin (printed: coumarin 7)
T2 sequence (P11509 whole entry): T1 sequence (P11509 whole entry)
Procedure, shortened: (§4)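 Inactivation: five inhibitor concentrations plus vehicle preincubated various times (including 0 min) with 5–20 pmol CYP2A6 and NADPH. Then diluted 10–40 fold into 50 mM Tris–HCl pH 7.4, 5 mM MgCl2, 10 µM coumarin, 0.3 mM NADPH, 10 min at 37 °C. Kobs from ln activity vs time; Kinact and Ki from double-reciprocal regression.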

Cytochrome P450 2A6 [6] = biological target: T1, Cytochrome P450 2A6; experiment: as §3; procedure, shortened: as §4
Cytochrome P450 2A6 [7] = biological target: T1, Cytochrome P450 2A6; experiment: Reversible inhibition of human CYP2A6 in baculovirus-infected insect cell system using […] as substrate preincubated for 10 mins by fluorescence assay; procedure, shortened: as §1
Cytochrome P450 2A6 [8] = biological target: T1, Cytochrome P450 2A6; experiment: Irreversible inhibition of human CYP2A6 in baculovirus-infected insect cell system assessed as nicotine metabolism after 15 mins; procedure, shortened: as §2

Row | Structure (SMILES) | IC50 (Cytochrome P450 2A6 [1]) [nM] | inhibition (INH) (Cytochrome P450 2A6 [2]) | further results
1 | O=Cc1cc2ccccc2o1 | 17000 |  | 
2 | OCc1csc2ccccc12 | 37000 | Active | 
3 | NCc1csc2ccc(Cl)cc12 | 400 | Active | Ki (Cytochrome P450 2A6 [1]): 90 nM; Ki (Cytochrome P450 2A6 [3]): 6000 nM
4 | O=Cc1ccc2[nH]ccc2c1 | 400 | Active | Ki (Cytochrome P450 2A6 [1]): 70 nM; Ki (Cytochrome P450 2A6 [4]): 1800 nM; inhibition (INH) (Cytochrome P450 2A6 [5]): Not Active
5 | OCc1cc2cc(Br)ccc2o1 | < 100000 |  | 
6 | N#Cc1csc2ccc(Cl)cc12 | 41000 | Active | 
7 | Brc1ccc2[nH]ccc2c1 | 7400 | Active | 
8 | NCc1cc2ccccc2s1 |  | Active | Ki (Cytochrome P450 2A6 [1]): 10 nM
9 | OCc1cc2ccccc2s1 | 18000 | Active | 
10 | O=C(Cl)c1csc2ccccc12 | 270000 |  | 
11 | Cc1ccc2sc(C=O)cc2c1 | 3400 | Active | 
12 | O=Cc1cc2cc(Br)ccc2o1 | 72000 |  | 
13 | CNCc1cc2ccccc2s1 | 500 | Active | 
14 | NCc1cc2cnccc2s1 | 1000 | Active | 
15 | O=Cc1c[nH]c2ccccc12 [3-FORMYLINDOLE] | 79000 | Active | Ki (Cytochrome P450 2A6 [1]): 11000 nM
16 | NCc1cc2ccncc2s1 | 5200 | Active | 
17 | O=Cc1ccc2cc[nH]c2c1 | 1500 | Active | 
18 | O=Cc1cccc2ccsc12 | 11000 | Active | 
19 | Cn1ccc2cc(C=O)ccc21 | 680 | Active | 
20 | Brc1cc2ccccc2o1 | 140000 |  | 
21 | O=Cc1ccc2sccc2c1 | 900 | Active | 
22 | O=Cc1ccc2occc2c1 | 400 |  | Ki (Cytochrome P450 2A6 [1]): 70 nM; IC50 (Cytochrome P450 2A6 [2]): 50 nM; kinact at 10 min (CYP2A6): 0.00133 s⁻¹; Ki (Cytochrome P450 2A6 [6]; read-out: Ki): 2400 nM; Ki (Cytochrome P450 2A6 [4]): 5500 nM; inhibition (INH) (Cytochrome P450 2A6 [5]): Not Active
23 | O=CCc1coc2ccccc12 | < 100000 |  | 

Row | Structure (SMILES) | IC50 (Cytochrome P450 2A6 [1]) [nM] | inhibition (INH) (Cytochrome P450 2A6 [2]) | further results
24 | CCc1ccc(C#N)cc1 | 7400 |  | 
25 | NCc1cc2cc(Br)ccc2o1 | < 100000 |  | 
26 | N#CCc1csc2ccc(Cl)cc12 | 51000 | Active | 
27 | O=Cc1cc2ccccc2s1 | 3200 |  | IC50 (Cytochrome P450 2A6 [2]): 800 nM; Ki (Cytochrome P450 2A6 [6]; read-out: Ki(app)): 130 nM
28 | N#Cc1cc2ccccc2o1 | 52000 |  | 
29 | Cc1ccc(C#N)cc1 | 8100 |  | 
30 | Cc1cc2cc(N)ccc2[nH]1 | 34000 | Active | 
31 | CN(C)Cc1cc2cnccc2s1 | 1400 | Active | Ki (Cytochrome P450 2A6 [1]): 600 nM; Ki (Cytochrome P450 2A6 [4]): 500 nM; inhibition (INH) (Cytochrome P450 2A6 [7]): Active
32 | O=Cc1cc2ccncc2s1 | 400 | Active | Ki (Cytochrome P450 2A6 [1]): 60 nM; Ki (Cytochrome P450 2A6 [4]): 4200 nM; inhibition (INH) (Cytochrome P450 2A6 [5]): Not Active
33 | O=Cc1cc2ccccc2[nH]1 | 11000 |  | IC50 (Cytochrome P450 2A6 [2]): 1800 nM; kinact at 10 min (CYP2A6): 0.00133 s⁻¹; Ki (Cytochrome P450 2A6 [6]; read-out: Ki): 2400 nM
34 | CNCc1cc2cccnc2s1 | 2200 | Active | Ki (Cytochrome P450 2A6 [1]): 800 nM
35 | O=Cc1c[nH]c2cccc(Br)c12 | 12000 | Active | Ki (Cytochrome P450 2A6 [1]): 8600 nM
36 | O=Cc1cc2cccnc2s1 | 8000 |  | IC50 (Cytochrome P450 2A6 [2]): 400 nM; kinact at 10 min (CYP2A6): 0.00133 s⁻¹; Ki (Cytochrome P450 2A6 [6]; read-out: Ki): 2400 nM
37 | O=Cc1cc2cnccc2s1 | 300 | Active | Ki (Cytochrome P450 2A6 [1]): 70 nM; Ki (Cytochrome P450 2A6 [4]): 1100 nM; inhibition (INH) (Cytochrome P450 2A6 [7]): Active; inhibition (INH) (Cytochrome P450 2A6 [5]): Not Active
38 | Cc1csc2ccc(Cl)cc12 | 88000 | Active | 
39 | CNCc1cc2cnccc2s1 | 1500 | Active | 
40 | NCc1csc2ccc(Br)cc12 | 700 | Active | Ki (Cytochrome P450 2A6 [1]): 200 nM; Ki (Cytochrome P450 2A6 [3]): 800 nM; inhibition (INH) (Cytochrome P450 2A6 [7]): Active
41 | N#Cc1ccc2occc2c1 | 1600 |  | Ki (Cytochrome P450 2A6 [1]): 100 nM; IC50 (Cytochrome P450 2A6 [2]): 600 nM; kinact at 10 min (CYP2A6): 0.00133 s⁻¹; Ki (Cytochrome P450 2A6 [6]; read-out: Ki): 2400 nM; Ki (Cytochrome P450 2A6 [8]): 200 nM
42 | O=Cc1c[nH]c2cc(Br)ccc12 | 57000 | Active | Ki (Cytochrome P450 2A6 [1]): 3300 nM
43 | Cn1ccc2ccc(C=O)cc21 | 8400 | Active | 
44 | O=Cc1csc2ccc(Br)cc12 | 5000 |  | IC50 (Cytochrome P450 2A6 [2]): 500 nM; Ki (Cytochrome P450 2A6 [6]; read-out: Ki(app)): 1500 nM
45 | NC(=S)c1csc2ccncc12 | 6600 | Active | 
